Test results from publication PMC4160279 (Journal of the American Chemical Society, 2014).
“And” between values parts separate entries of the source, which are not always exact repeats. Equal entries are not always repeated.

How the values were obtained:
NoV VA387 P dimer [1] = settings: reported values; cited from earlier work
NoV VA387 P dimer [2] = assay: Direct ESI-MS assay, NoV VA387 P dimer; design: species or system human NoV VA387 (GII.4); settings: intrinsic (per binding site) association constant; aqueous ammonium acetate (200 mM), pH 7, 25 °C
In short: (§1)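 Recombinant P dimer, buffer-exchanged into ammonium acetate and quantified by UV, was mixed (e.g., 12 μM) with ganglioside oligosaccharide (e.g., 80 μM) and reference protein (4 μM). Nanoelectrospray in negative ion mode used capillary −0.8 kV, cone 60 V and source 60 °C. Runs covered ≥4 initial ligand concentrations in triplicate. Ka,int came from bound/free abundance ratios, corrected for nonspecific binding, with two equivalent sites.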

NoV VA115 P dimer = assay: Direct ESI-MS assay, NoV VA115 P dimer; design: species or system human NoV VA115 (GI.3); settings: intrinsic (per binding site) association constant; aqueous ammonium acetate (200 mM), pH 7, 25 °C
In short: as §1

NoV VA387 P particle [3] = assay: CaR-ESI-MS screening assay; type: binding, human NoV VA387 (GII.4); settings: P particle (3 μM) and 10 μM of GD1a or GD1b
NoV VA387 P particle [4] = assay: Proxy protein ESI-MS method, VA387 P particle; type: binding, human NoV VA387 (GII.4); settings: aqueous ammonium acetate (160 mM), pH 7, 25 °C; Gal-3C as proxy protein
In short: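 Gal-3C proxy (3.0 μM), ubiquitin reference (1.0 μM) and GM3 trisaccharide (40 μM) were mixed with VA387 P particle at 0–7.2 μM (0–172.8 μM monomer); the 24-mer came from E. coli. Positive-mode nanoESI. GM3-bound/free proxy ratio was measured after nonspecific-binding correction. Ka,int per site was derived from the ratio change using the known proxy association constant and binding-site concentration.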

NoV VA387 VLP = assay: Proxy protein ESI-MS method, VA387 VLP; type: binding, human NoV VA387 (GII.4); settings: aqueous ammonium acetate (160 mM), pH 7, 25 °C; Gal-3C as proxy protein
In short: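 VLPs were expressed from VA387 VP1 in Sf9 cells by recombinant baculovirus and purified on a sucrose gradient, then tested at 0–570 nM (0–102.6 μM monomer). Each mix held Gal-3C proxy (3.0 μM), ubiquitin reference (1.0 μM) and GM3 trisaccharide (40 μM). Positive-mode nanoESI. Ka,int per site came from the corrected proxy bound/free ratio versus VLP concentration, using the known proxy affinity.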

[5] = molecular target: recombinant fragment of the C-terminus of human galectin-3 (Gal-3C) (Homo sapiens, UniProt P17931); assay: ESI-MS binding of ligand to proxy protein Gal-3C; settings: association constant of proxy protein for the ligand
recombinant fragment of the C-terminus of human galectin-3 (Gal-3C), sequence (P17931 118-248 limits assumed): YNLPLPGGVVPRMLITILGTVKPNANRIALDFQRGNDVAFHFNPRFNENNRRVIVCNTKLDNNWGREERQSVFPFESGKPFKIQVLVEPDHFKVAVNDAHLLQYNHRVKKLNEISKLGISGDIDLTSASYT

Compound	intrinsic affinity (Ka,int) of HBGA ligands (NoV VA387 P dimer [1])	Ka,int P dimer VA387 (NoV VA387 P dimer [2])	Ka,int P dimer VA115 (NoV VA115 P dimer)	binding to P particle, ligand tested alone (NoV VA387 P particle [3])	affinity (Ka,int) for VA387 P particle (NoV VA387 P particle [4])	affinity (Ka,int) for VA387 VLP (NoV VA387 VLP)	affinity for Gal-3C [5]
CC(=O)N[C@H]1C(O)O[C@H](CO)[C@H](O)[C@@H]1O[C@@H]1O[C@H](CO)[C@H](O)[C@H](O[C@H]2O[C@H](CO)[C@H](O)[C@H](O)[C@H]2O)[C@H]1O[C@@H]1O[C@@H](C)[C@@H](O)[C@@H](O)[C@@H]1O (stereo partly drawn) [B3, B type 3 tetrasaccharide]	1500 ± 150 M^–1						
CC(=O)N[C@H]1[C@H](O[C@@H]2[C@H](O[C@]3(C(=O)O)C[C@H](O)[C@@H](NC(C)=O)[C@H]([C@H](O)[C@H](O)CO)O3)[C@@H](O)[C@H](O[C@H]3[C@H](O)[C@@H](O)C(O)O[C@@H]3CO)O[C@@H]2CO)O[C@H](CO)[C@H](O)[C@@H]1O[C@@H]1O[C@H](CO)[C@H](O)[C@H](O[C@]2(C(=O)O)C[C@H](O)[C@@H](NC(C)=O)[C@H]([C@H](O)[C@H](O)CO)O2)[C@H]1O (stereo partly drawn) [GD1a]		<100 M^–1	320 ± 90 M^–1	binds			
CC(=O)N[C@H]1[C@H]([C@H](O)[C@H](O)CO)O[C@@](O[C@H]2[C@@H](O)[C@@H](CO)O[C@@H](O[C@H]3[C@H](O)[C@@H](O)C(O)O[C@@H]3CO)[C@@H]2O)(C(=O)O)C[C@@H]1O (stereo partly drawn) [GM3]		1500 M^–1 and 1500 ± 150 M^–1	1300 ± 130 M^–1		2600 ± 200 M^–1	5500 ± 600 M^–1	(1.20 ± 0.02) × 10^4 M^–1
